ChEMBL document CHEMBL1135657, “Novel dual inhibitors of AChE and MAO derived from hydroxy aminoindan and phenethylamine as potential treatment for Alzheimer's disease” (J Med Chem, 2002)
pIC50: −log10 of the molar value.

What was measured:
[1] = molecular target: T1, Amine oxidase [flavin-containing] A (Rattus norvegicus, UniProt P21396); experiment: In vitro inhibitory concentration against Monoamine oxidase A of rat brain homogenates; value ranges from 13-17; type: tissue-based
T1 sequence (P21396 whole entry): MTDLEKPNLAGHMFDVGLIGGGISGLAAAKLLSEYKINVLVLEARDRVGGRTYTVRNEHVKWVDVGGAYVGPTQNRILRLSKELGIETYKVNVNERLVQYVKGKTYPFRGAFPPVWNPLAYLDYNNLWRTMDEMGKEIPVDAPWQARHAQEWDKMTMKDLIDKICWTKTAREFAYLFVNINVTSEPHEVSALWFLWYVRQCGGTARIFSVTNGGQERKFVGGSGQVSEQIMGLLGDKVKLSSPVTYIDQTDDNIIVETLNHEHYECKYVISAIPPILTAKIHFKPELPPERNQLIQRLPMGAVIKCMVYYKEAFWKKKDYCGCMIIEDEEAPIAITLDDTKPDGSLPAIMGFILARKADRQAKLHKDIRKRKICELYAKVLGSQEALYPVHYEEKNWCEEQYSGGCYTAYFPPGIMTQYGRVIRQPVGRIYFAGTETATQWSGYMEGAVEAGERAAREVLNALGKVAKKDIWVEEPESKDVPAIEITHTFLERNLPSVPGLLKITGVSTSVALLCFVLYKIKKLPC

Butyrylcholinesterase [2] = molecular target: T2, Butyrylcholinesterase (Equus caballus, UniProt Q9N1N9); experiment: In vitro inhibitory concentration against Butyrylcholinesterase of horse serum; value ranges from 1.89-4.67
T2 sequence (Q9N1N9 whole entry): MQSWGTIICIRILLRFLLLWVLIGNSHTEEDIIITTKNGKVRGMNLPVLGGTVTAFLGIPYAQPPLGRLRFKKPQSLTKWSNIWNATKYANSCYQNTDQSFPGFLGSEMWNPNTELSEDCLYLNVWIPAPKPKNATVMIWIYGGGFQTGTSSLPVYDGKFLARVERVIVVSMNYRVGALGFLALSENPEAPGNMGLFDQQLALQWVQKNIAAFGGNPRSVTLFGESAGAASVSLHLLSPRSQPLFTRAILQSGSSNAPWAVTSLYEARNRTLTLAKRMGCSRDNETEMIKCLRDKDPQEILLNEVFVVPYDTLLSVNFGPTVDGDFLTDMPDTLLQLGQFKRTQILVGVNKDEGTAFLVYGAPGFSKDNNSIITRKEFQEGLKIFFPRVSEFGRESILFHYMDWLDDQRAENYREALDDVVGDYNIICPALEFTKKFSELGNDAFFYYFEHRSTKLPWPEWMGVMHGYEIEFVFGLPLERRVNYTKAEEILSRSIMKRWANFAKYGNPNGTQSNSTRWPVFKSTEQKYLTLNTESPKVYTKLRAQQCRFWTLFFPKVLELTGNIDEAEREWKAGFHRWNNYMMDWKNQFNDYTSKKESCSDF
In short: (§1)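 Ellman assay followed, with 200 µM butyrylthiocholine as substrate. Runs were in triplicate with four-point dose-response curves. IC50 and fiducial limits came from log concentration versus % inhibition.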

Acetylcholinesterase [3] = molecular target: T3, Acetylcholinesterase (Homo sapiens, UniProt P22303); experiment: In vitro inhibitory concentration against purified Acetylcholinesterase of human erythrocytes; value ranges from 5.4-38.2
T3 sequence (P22303 whole entry): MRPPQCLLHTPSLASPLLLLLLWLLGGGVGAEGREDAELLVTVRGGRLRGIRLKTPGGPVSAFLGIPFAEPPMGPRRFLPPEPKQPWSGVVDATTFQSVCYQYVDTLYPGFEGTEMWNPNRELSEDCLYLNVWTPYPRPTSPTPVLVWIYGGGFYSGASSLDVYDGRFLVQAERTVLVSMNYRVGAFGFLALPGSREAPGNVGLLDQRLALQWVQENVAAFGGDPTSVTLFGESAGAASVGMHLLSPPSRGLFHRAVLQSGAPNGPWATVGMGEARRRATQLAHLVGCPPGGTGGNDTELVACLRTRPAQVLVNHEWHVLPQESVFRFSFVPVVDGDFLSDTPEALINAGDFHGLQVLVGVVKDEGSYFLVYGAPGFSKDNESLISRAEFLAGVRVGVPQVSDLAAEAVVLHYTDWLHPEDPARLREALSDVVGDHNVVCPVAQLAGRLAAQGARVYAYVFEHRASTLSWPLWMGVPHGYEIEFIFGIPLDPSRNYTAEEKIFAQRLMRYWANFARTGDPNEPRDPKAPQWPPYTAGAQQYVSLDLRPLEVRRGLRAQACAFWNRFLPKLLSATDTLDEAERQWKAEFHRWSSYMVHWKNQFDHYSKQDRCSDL

[4] = molecular target: T4, Amine oxidase [flavin-containing] B (Rattus norvegicus, UniProt P19643); experiment: In vitro inhibitory concentration against Monoamine oxidase B of rat brain homogenates; value ranges from 0.2-0.8; type: tissue-based
T4 sequence (P19643 whole entry): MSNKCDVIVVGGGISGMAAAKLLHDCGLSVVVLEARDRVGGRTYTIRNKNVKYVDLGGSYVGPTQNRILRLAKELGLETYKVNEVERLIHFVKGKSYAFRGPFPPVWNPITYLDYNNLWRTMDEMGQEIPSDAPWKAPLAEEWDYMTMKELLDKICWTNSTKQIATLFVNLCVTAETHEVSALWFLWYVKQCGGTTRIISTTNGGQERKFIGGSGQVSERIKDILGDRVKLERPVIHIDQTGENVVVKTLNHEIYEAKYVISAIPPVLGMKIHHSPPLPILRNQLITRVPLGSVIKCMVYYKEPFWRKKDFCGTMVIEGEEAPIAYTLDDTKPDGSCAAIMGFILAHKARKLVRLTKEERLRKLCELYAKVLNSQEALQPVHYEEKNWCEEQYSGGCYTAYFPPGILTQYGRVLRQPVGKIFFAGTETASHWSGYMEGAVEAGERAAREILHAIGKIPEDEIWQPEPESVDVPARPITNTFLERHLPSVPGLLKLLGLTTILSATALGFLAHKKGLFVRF

Butyrylcholinesterase [5] = molecular target: T2, Butyrylcholinesterase; experiment: In vitro inhibitory concentration against Butyrylcholinesterase of horse serum; value ranges from 0.20-0.36; in short: as §1
Acetylcholinesterase [6] = molecular target: T3, Acetylcholinesterase
Acetylcholinesterase [7] = molecular target: T3, Acetylcholinesterase; experiment: In vitro inhibitory concentration against purified Acetylcholinesterase of human erythrocytes; value ranges from 13.6-128
[8] = molecular target: T1, Amine oxidase [flavin-containing] A; experiment: biochemical
[9] = molecular target: T4, Amine oxidase [flavin-containing] B; experiment: In vitro inhibitory concentration against Monoamine oxidase B of rat brain homogenates; type: tissue-based
Butyrylcholinesterase [10] = molecular target: T2, Butyrylcholinesterase; experiment: In vitro inhibitory concentration against Butyrylcholinesterase of horse serum; value ranges from 1.6-3.6
[11] = molecular target: T4, Amine oxidase [flavin-containing] B; experiment: In vitro inhibitory concentration against Monoamine oxidase B of rat brain homogenates; value ranges from 0.7-1.3; type: tissue-based
[12] = molecular target: T1, Amine oxidase [flavin-containing] A; experiment: In vitro inhibitory concentration against Monoamine oxidase A of rat brain homogenates; value ranges from 0.5-1.6; type: tissue-based
Acetylcholinesterase [13] = molecular target: T3, Acetylcholinesterase; experiment: In vitro inhibitory concentration against purified Acetylcholinesterase of human erythrocytes; value ranges from 2.2-10.1
[14] = molecular target: T1, Amine oxidase [flavin-containing] A; experiment: In vitro inhibitory concentration against Monoamine oxidase A of rat brain homogenates; value ranges from 1.8-2.4; type: tissue-based
Butyrylcholinesterase [15] = molecular target: T2, Butyrylcholinesterase; experiment: In vitro inhibitory concentration against Butyrylcholinesterase of horse serum; value ranges from 0.71-0.86; in short: as §1
[16] = molecular target: T1, Amine oxidase [flavin-containing] A; experiment: In vitro inhibitory concentration against Monoamine oxidase A of rat brain homogenates; value ranges from 0.28-0.34; type: tissue-based
Acetylcholinesterase [17] = molecular target: T3, Acetylcholinesterase; experiment: In vitro inhibitory concentration against purified Acetylcholinesterase of human erythrocytes; value ranges from 31.2-202
Butyrylcholinesterase [18] = molecular target: T2, Butyrylcholinesterase; experiment: In vitro inhibitory concentration against Butyrylcholinesterase of horse serum; value ranges from 1.19-6.10; in short: as §1
Butyrylcholinesterase [19] = molecular target: T2, Butyrylcholinesterase; experiment: In vitro inhibitory concentration against Butyrylcholinesterase of horse serum; value ranges from […]; in short: as §1
[20] = molecular target: T1, Amine oxidase [flavin-containing] A; experiment: In vitro inhibitory concentration against Monoamine oxidase A of rat brain homogenates; type: tissue-based
Acetylcholinesterase [21] = molecular target: T3, Acetylcholinesterase; experiment: In vitro inhibitory concentration against purified Acetylcholinesterase of human erythrocytes; value ranges from 3.87-11.9
Acetylcholinesterase [22] = molecular target: T3, Acetylcholinesterase; experiment: In vitro inhibitory concentration against purified Acetylcholinesterase of human erythrocytes; value ranges from 4.6-25.8
[23] = molecular target: T1, Amine oxidase [flavin-containing] A; experiment: In vitro inhibitory concentration against Monoamine oxidase A of rat brain homogenates; value ranges from 0.005-0.012; type: tissue-based
Acetylcholinesterase [24] = molecular target: T3, Acetylcholinesterase; experiment: In vitro inhibitory concentration against purified Acetylcholinesterase of human erythrocytes; value ranges from 0.12-0.32
Acetylcholinesterase [25] = molecular target: T3, Acetylcholinesterase; experiment: In vitro inhibitory concentration against purified Acetylcholinesterase of human erythrocytes; value ranges from 0.54-0.56
Butyrylcholinesterase [26] = molecular target: T2, Butyrylcholinesterase
[27] = molecular target: T4, Amine oxidase [flavin-containing] B; experiment: In vitro inhibitory concentration against Monoamine oxidase B of rat brain homogenates; value ranges from 200-1400; type: tissue-based
Butyrylcholinesterase [28] = molecular target: T2, Butyrylcholinesterase; remark: listed apart in the source
[29] = molecular target: T1, Amine oxidase [flavin-containing] A; experiment: In vitro inhibitory concentration against Monoamine oxidase A of rat brain homogenates; value ranges from 560-1000; type: tissue-based

## C#CCNC(C)Cc1cccc(OC(=O)N(C)CCCC)c1 (stereo unspecified)
[1]
  pIC50: 4.82
Butyrylcholinesterase [2]
  pIC50: 5.56
Acetylcholinesterase [3]
  pIC50: 4.91
[4]
  pIC50: 6.40

## C#CC(C)NCCc1cccc(OC(=O)N(C)CC)c1 (stereo unspecified)
Butyrylcholinesterase [5]
  pIC50: 6.62

## C#CCNC1CCc2c(Cl)cc(OC(=O)N(C)CC)cc21 (stereo unspecified)
Acetylcholinesterase [6]
  pIC50: 4.59

## C#CCN[C@H]1CCc2ccc(OC(=O)N(C)CC)cc21
Acetylcholinesterase [7]
  pIC50: 4.46
[8]
  pIC50: 3.26
[9]
  pIC50: < 3.00
Butyrylcholinesterase [10]
  pIC50: 5.66

## C#CCNC1CCc2c(O)cccc21 (stereo unspecified)
[11]
  pIC50: 6.05
[12]
  pIC50: 6.05

## C#CCNC1CCc2ccc(OC(=O)N(C)C)cc2C1 (stereo unspecified)
Acetylcholinesterase [13]
  pIC50: 5.39
[14]
  pIC50: 5.70
[9]
  pIC50: 3.00
Butyrylcholinesterase [15]
  pIC50: 6.11

## C#CCN[C@@H]1CCc2ccc(O)cc21
[16]
  pIC50: 6.52

## C#CCNC1CCc2ccc(OC(=O)N(CC)CCCC)cc21 (stereo unspecified)
Acetylcholinesterase [17]
  pIC50: 4.14
Butyrylcholinesterase [18]
  pIC50: 5.52

## CCN(C)C(=O)Oc1ccc2c(c1)C(N)CCC2 (stereo unspecified)
Butyrylcholinesterase [19]
  pIC50: 5.27
[20]
  pIC50: 3.00
Acetylcholinesterase [21]
  pIC50: 5.21

## C#CCN[C@H]1CCc2ccc(OC(=O)N(C)CCCC)cc21
Acetylcholinesterase [22]
  pIC50: 5.03

## C#CCN(C)C1CCc2c(O)cccc21 (stereo unspecified)
[23]
  pIC50: 8.10

## CN(C)CCc1cccc(OC(=O)N(C)C)c1
Acetylcholinesterase [24]
  pIC50: 6.80
[9]
  pIC50: < 3.00

## C#CCNC1CCc2ccc(OC(=O)N(C)c3ccccc3)cc21 (stereo unspecified)
Acetylcholinesterase [25]
  pIC50: 6.26
Butyrylcholinesterase [26]
  pIC50: 4.78

## C#CCNC1CCc2ccc(OC(=O)N(C)C)cc21 (stereo unspecified)
[27]
  pIC50: 3.28
Butyrylcholinesterase [28]
  pIC50: 5.68
[29]
  pIC50: 3.12
